Data from ChEMBL document CHEMBL3596157, “Heteroaromatic analogs of the resveratrol analog DMU-212 as potent anti-cancer agents” (2015).

How the values were obtained:
Type in all cases: functional
MDA-MB-231 = assay: Growth inhibition of human MDA-MB-231/ATCC cells after 48 hrs by SRB assay; conditions: MDA-MB-231, 48 h
Procedure, shortened: (§1)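 NCI-60 panel screen. Cells exposed for 48 h to five concentrations (10−4, 10−5, 10−6, 10−7 and 10−8 M). Sulforhodamine B optical density is read just before compound addition (time zero) and after 48 h, for both treated and vehicle-control wells. Percent growth is calculated against control. GI50 is the concentration giving a 50% reduction in net cell growth relative to cell numbers on day 0.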

IGROV-1 = assay: Growth inhibition of human IGROV1 cells after 48 hrs by SRB assay; conditions: IGROV-1, 48 h; procedure, shortened: as §1
[1] = Growth inhibition of human EKVX cells after 48 hrs by SRB assay; procedure, shortened: as §1
TK-10 = assay: Growth inhibition of human TK10 cells after 48 hrs by SRB assay; conditions: TK-10, 48 h
Procedure, shortened: (§2)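 NCI-60 panel cells; preliminary single-dose screen at 10−5 M, then five-dose testing at 10−4 to 10−8 M (tenfold steps) with 48 h exposure. SRB-stained optical density read before compound addition (time zero), after 48 h with compound, and with vehicle control. Percent growth is calculated against control. GI50 is the concentration giving 50% reduction in net growth relative to day-0 cell number.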

NCI-H322M = assay: Growth inhibition of human NCI-H322M cells after 48 hrs by SRB assay; procedure, shortened: as §1
OVCAR-8 = assay: Growth inhibition of human OVCAR8 cells after 48 hrs by SRB assay; conditions: OVCAR-8, 48 h; procedure, shortened: as §1
[2] = Growth inhibition of human RPMI8226 cells after 48 hrs by SRB assay; conditions: RPMI-8226, 48 h; procedure, shortened: as §1
[3] = Growth inhibition of human MOLT4 cells after 48 hrs by SRB assay; conditions: MOLT-4, 48 h; procedure, shortened: as §1
[4] = Growth inhibition of human NCI-ADR-RES cells after 48 hrs by SRB assay; procedure, shortened: as §1
MDA-MB-435 = assay: Growth inhibition of human MDA-MB-435 cells after 48 hrs by SRB assay; conditions: MDA-MB-435, 48 h; procedure, shortened: as §1
SK-OV-3 = assay: Growth inhibition of human SKOV3 cells after 48 hrs by SRB assay; conditions: SK-OV-3, 48 h; procedure, shortened: as §1
CCRF-CEM = assay: Growth inhibition of human CCRF-CEM cells after 48 hrs by SRB assay; procedure, shortened: as §1
K562 = assay: Growth inhibition of human K562 cells after 48 hrs by SRB assay; conditions: K562, 48 h; procedure, shortened: as §1
[5] = Growth inhibition of human SF295 cells after 48 hrs by SRB assay; conditions: SF-295, 48 h; procedure, shortened: as §1
SF-268 = assay: Growth inhibition of human SF268 cells after 48 hrs by SRB assay; conditions: SF-268, 48 h; procedure, shortened: as §1
Malme-3M = assay: Growth inhibition of human MALME-3M cells after 48 hrs by SRB assay; procedure, shortened: as §1
SK-MEL-2 = assay: Growth inhibition of human SK-MEL-2 cells after 48 hrs by SRB assay; conditions: SK-MEL-2, 48 h; procedure, shortened: as §1
A549 = assay: Growth inhibition of human A549/ATCC cells after 48 hrs by SRB assay; conditions: A549, 48 h; procedure, shortened: as §1
NCI-H522 = assay: Growth inhibition of human NCI-H522 cells after 48 hrs by SRB assay; conditions: NCI-H522, 48 h; procedure, shortened: as §1
SN12C = assay: Growth inhibition of human SN12C cells after 48 hrs by SRB assay; procedure, shortened: as §1
UACC-62 = assay: Growth inhibition of human UACC62 cells after 48 hrs by SRB assay; conditions: UACC-62, 48 h; procedure, shortened: as §2
[6] = Growth inhibition of human LOXIMVI cells after 48 hrs by SRB assay; conditions: LOX IMVI; procedure, shortened: as §1
NCI-H460 = assay: Growth inhibition of human NCI-H460 cells after 48 hrs by SRB assay; conditions: NCI-H460, 48 h; procedure, shortened: as §1
UO-31 = assay: Growth inhibition of human UO31 cells after 48 hrs by SRB assay; conditions: UO-31, 48 h; procedure, shortened: as §2
UACC-257 = assay: Growth inhibition of human UACC257 cells after 48 hrs by SRB assay; conditions: UACC-257, 48 h; procedure, shortened: as §2
SW-620 = assay: Growth inhibition of human SW620 cells after 48 hrs by SRB assay; conditions: SW-620, 48 h; procedure, shortened: as §2
OVCAR-5 = assay: Growth inhibition of human OVCAR5 cells after 48 hrs by SRB assay; conditions: OVCAR-5, 48 h; procedure, shortened: as §1
[7] = Growth inhibition of human HCC2998 cells after 48 hrs by SRB assay; conditions: HCC 2998, 48 h; procedure, shortened: as §1
SR = assay: Growth inhibition of human SR cells after 48 hrs by SRB assay; procedure, shortened: as §2
[8] = Growth inhibition of human SF539 cells after 48 hrs by SRB assay; conditions: SF-539, 48 h; procedure, shortened: as §1
ACHN = assay: Growth inhibition of human ACHN cells after 48 hrs by SRB assay; procedure, shortened: as §1
SK-MEL-28 = assay: Growth inhibition of human SK-MEL-28 cells after 48 hrs by SRB assay; conditions: SK-MEL-28, 48 h; procedure, shortened: as §1
[9] = Growth inhibition of human BT549 cells after 48 hrs by SRB assay; conditions: BT-549, 48 h; procedure, shortened: as §1
OVCAR-4 = assay: Growth inhibition of human OVCAR4 cells after 48 hrs by SRB assay; conditions: OVCAR-4, 48 h; procedure, shortened: as §1
[10] = Growth inhibition of human HOP92 cells after 48 hrs by SRB assay; conditions: HOP-92, 48 h; procedure, shortened: as §1
HCT-116 = assay: Growth inhibition of human HCT116 cells after 48 hrs by SRB assay; conditions: HCT-116, 48 h; procedure, shortened: as §1
PC-3 = assay: Growth inhibition of human PC3 cells after 48 hrs by SRB assay; conditions: PC-3, 48 h; procedure, shortened: as §1
[11] = Growth inhibition of human Hs578T cells after 48 hrs by SRB assay; conditions: Hs-578T; procedure, shortened: as §1
M14 = assay: Growth inhibition of human M14 cells after 48 hrs by SRB assay; conditions: M14, 48 h; procedure, shortened: as §1
DU-145 = assay: Growth inhibition of human DU145 cells after 48 hrs by SRB assay; conditions: DU-145, 48 h; procedure, shortened: as §1
SNB-75 = assay: Growth inhibition of human SNB75 cells after 48 hrs by SRB assay; conditions: SNB-75, 48 h; procedure, shortened: as §2
NCI-H23 = assay: Growth inhibition of human NCI-H23 cells after 48 hrs by SRB assay; conditions: NCI-H23, 48 h; procedure, shortened: as §1
786-0 = assay: Growth inhibition of human 786-0 cells after 48 hrs by SRB assay; conditions: 786-0, 48 h; procedure, shortened: as §1
NCI-H226 = assay: Growth inhibition of human NCI-H226 cells after 48 hrs by SRB assay; conditions: NCI-H226, 48 h; procedure, shortened: as §1
OVCAR-3 = assay: Growth inhibition of human OVCAR3 cells after 48 hrs by SRB assay; conditions: OVCAR-3, 48 h; procedure, shortened: as §1
KM12 = assay: Growth inhibition of human KM12 cells after 48 hrs by SRB assay; conditions: KM12, 48 h; procedure, shortened: as §1
SNB-19 = assay: Growth inhibition of human SNB19 cells after 48 hrs by SRB assay; conditions: SNB-19, 48 h; procedure, shortened: as §1
[12] = Growth inhibition of human COLO205 cells after 48 hrs by SRB assay; conditions: COLO 205, 48 h; procedure, shortened: as §1
[13] = Growth inhibition of human RXF393 cells after 48 hrs by SRB assay; conditions: RXF 393, 48 h; procedure, shortened: as §1
SK-MEL-5 = assay: Growth inhibition of human SK-MEL-5 cells after 48 hrs by SRB assay; conditions: SK-MEL-5, 48 h; procedure, shortened: as §1
HT-29 = assay: Growth inhibition of human HT-29 cells after 48 hrs by SRB assay; conditions: HT-29, 48 h; procedure, shortened: as §1
HOP-62 = assay: Growth inhibition of human HOP62 cells after 48 hrs by SRB assay; conditions: HOP-62, 48 h; procedure, shortened: as §1
A498 = assay: Growth inhibition of human A498 cells after 48 hrs by SRB assay; conditions: A498, 48 h; procedure, shortened: as §1
U-251 = assay: Growth inhibition of human U251 cells after 48 hrs by SRB assay; conditions: U-251, 48 h; procedure, shortened: as §2
CAKI-1 = assay: Growth inhibition of human Caki1 cells after 48 hrs by SRB assay; conditions: CAKI-1, 48 h; procedure, shortened: as §1
MCF7 = assay: Growth inhibition of human MCF7 cells after 48 hrs by SRB assay; conditions: MCF7, 48 h; procedure, shortened: as §1
HCT-15 = assay: Growth inhibition of human HCT15 cells after 48 hrs by SRB assay; conditions: HCT-15, 48 h; procedure, shortened: as §1

`COc1cc(/C=C/c2cc3ccccc3s2)cc(OC)c1OC` showed a GI50 (MDA-MB-231) of 450 nM, a GI50 (IGROV-1) of 520 nM and a GI50 [1] of 10300 nM. It also gave a GI50 (TK-10) of 566 nM, a GI50 (NCI-H322M) of 649 nM and a GI50 (OVCAR-8) of 352 nM. For the same molecule, the GI50 [2] was 268 nM, the GI50 [3] was 424 nM and the GI50 [4] was 70 nM. It also gave a GI50 (MDA-MB-435) of 36 nM, a GI50 (SK-OV-3) of 263 nM and a GI50 (CCRF-CEM) of 262 nM. For the same molecule, the GI50 (K562) was 88 nM, the GI50 [5] was 442 nM and the GI50 (SF-268) was 985 nM. For the same molecule, the GI50 (Malme-3M) was 826 nM, the GI50 (SK-MEL-2) was 323 nM and the GI50 (A549) was 310 nM. It also gave a GI50 (NCI-H522) of 153 nM, a GI50 (SN12C) of 666 nM and a GI50 (UACC-62) of 185 nM. It also gave a GI50 [6] of 382 nM, a GI50 (NCI-H460) of 351 nM and a GI50 (UO-31) of 513 nM. The GI50 (UACC-257) was 520 nM, the GI50 (SW-620) was 293 nM and the GI50 (OVCAR-5) was 547 nM. The GI50 [7] was 307 nM, the GI50 (SR) was 120 nM and the GI50 [8] was 299 nM. For the same molecule, the GI50 (ACHN) was 810 nM, the GI50 (SK-MEL-28) was 346 nM and the GI50 [9] was 326 nM. The GI50 (OVCAR-4) was 553 nM, the GI50 [10] was 322 nM and the GI50 (HCT-116) was 246 nM. For the same molecule, the GI50 (PC-3) was 276 nM, the GI50 [11] was 275 nM and the GI50 (M14) was 169 nM. The GI50 (DU-145) was 402 nM, the GI50 (SNB-75) was 190 nM and the GI50 (NCI-H23) was 324 nM. It also gave a GI50 (786-0) of 445 nM, a GI50 (NCI-H226) of 442 nM and a GI50 (OVCAR-3) of 224 nM. It also gave a GI50 (KM12) of 213 nM, a GI50 (SNB-19) of 362 nM and a GI50 [12] of 209 nM. The GI50 [13] was 168 nM, the GI50 (SK-MEL-5) was 267 nM and the GI50 (HT-29) was 234 nM. It also gave a GI50 (HOP-62) of 420 nM, a GI50 (A498) of 213 nM and a GI50 (U-251) of 338 nM. The GI50 (CAKI-1) was 4350 nM, the GI50 (MCF7) was 285 nM and the GI50 (HCT-15) was 328 nM.
